For data set [1], the system named is Mus musculus. Description: Antidepressant activity in KunMing mouse assessed as immobility time at 50 mg/kg, ip by forced swimming test. The data set is classed as functional. As to conditions: route intraperitoneal. A digest of the protocol: (§1)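 Compounds in DMSO given i.p. to mice, n = 8 per group. Dose was 50 mg/kg, or 10, 25 and 50 mg/kg in the dose-response study. After 30 min each mouse was placed in a water-filled cylinder (water 18 cm deep, 23–25 °C). Immobility (upright floating, only slight movements) was timed over the last 4 min of 6 min. %DID = (A − B)/A × 100, where A is control immobility and B is test immobility. Mean ± SEM; ANOVA with Dunnett's test versus control.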

Data set [2] deals with Mus musculus. The data set is described as follows: Antidepressant activity in KunMing mouse assessed as decrease in immobility time at 50 mg/kg, ip by forced swimming test relative to control. Format: functional. Details: scale not given: the % may be the effect or the level left. As to conditions: route intraperitoneal. A digest of the protocol:
as §1

Data set [3] deals with Mus musculus. The data set is described as follows: Neurotoxicity in KunMing mouse assessed as motor impairment at 300 mg/kg, ip after 4 hrs by rotarod test. Format: toxicity, organism-based. Set-up: dose 300 mg/kg, route intraperitoneal. As to conditions: in vivo. A digest of the protocol: (§2)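 Mice were trained on a 3.2 cm diameter rotarod turning at 10 rpm, then given compounds in DMSO i.p. at 30, 100 or 300 mg/kg. Neurotoxicity = failure to stay on the rod for at least 1 min in each trial, checked at 0.5 and 4 h. Value is the minimal dose toxic in half or more of the mice.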
For orientation: In the rotarod test animals must keep their balance on a rotating rod.

Data set [4] relates to Mus musculus. The data set is described as follows: Neurotoxicity in KunMing mouse assessed as motor impairment at 300 mg/kg, ip after 0.5 hrs by rotarod test. Details: dose 300 mg/kg, route intraperitoneal. As to conditions: in vivo. Format: toxicity, organism-based. The procedure, abridged:
as §2

Data set [5] has as its system Mus musculus. The data set is described as follows: Anticonvulsant activity in KunMing mouse assessed as protection against maximal electroshock-induced seizures at 300 mg/kg, ip after 4 hrs. Set-up: dose 300 mg/kg. The data set is classed as functional, organism-based. A digest of the protocol:
(§3)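 Mice (22 ± 2 g) given compounds in DMSO i.p. at 30, 100 and 300 mg/kg; seizures elicited by electroshock via ear stimulation. Protection = abolition of hind limb tonic extension, read at 0.5 and 4 h after injection. Value is the minimal dose active in half or more of the mice; 300 mg/kg was the top dose.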
For orientation: Protection in the maximal electroshock model is a classic sign of anticonvulsant action.

Data set [6] relates to Mus musculus. The data set is described as follows: Anticonvulsant activity in KunMing mouse assessed as protection against maximal electroshock-induced seizures at 300 mg/kg, ip after 0.5 hrs. Details: dose 300 mg/kg. Format: functional, organism-based. A digest of the protocol:
as §3

Data set [7] concerns Mus musculus. The data set is described as follows: Neurotoxicity in KunMing mouse at 50 mg/kg, ip. Format: toxicity, organism-based. Details: dose 50 mg/kg, route intraperitoneal. As to conditions: in vivo.
The test system of data set [8] is Mus musculus. The data set is described as follows: Neurotoxicity in ip dosed KunMing mouse assessed as motor impairment after 4 hrs by rotarod test. The data set is classed as toxicity, organism-based. As to conditions: in vivo. The procedure, abridged: as §2
Data set [9] deals with Mus musculus. The data set is described as follows: Anticonvulsant activity in ip dosed KunMing mouse assessed as protection against maximal electroshock-induced seizures after 4 hrs. The data set is classed as functional. As to conditions: read-out: MED. A digest of the protocol: as §3
Data set [10] has as its system Mus musculus. Description: Anticonvulsant activity in ip dosed KunMing mouse assessed as protection against maximal electroshock-induced seizures after 0.5 hrs. Format: functional. As to conditions: read-out: MED. A digest of the protocol:
as §3

Data set [11] deals with Mus musculus. The data set is described as follows: Neurotoxicity in ip dosed KunMing mouse assessed as motor impairment after 0.5 hrs by rotarod test. As to conditions: in vivo. The data set is classed as toxicity, organism-based. A digest of the protocol:
as §2

Data set [12] relates to Mus musculus. Description: Anticonvulsant activity in KunMing mouse assessed as protection against maximal electroshock-induced seizures at 100 mg/kg, ip after 0.5 hrs relative to control. The data set is classed as functional. As to conditions: route intraperitoneal. A digest of the protocol:
as §3

The test system of data set [13] is Mus musculus. Description: Antidepressant activity in KunMing mouse at 50 mg/kg, ip by tail suspension test. Format: functional, organism-based. Set-up: dose 50 mg/kg. The procedure, abridged: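 Male KunMing mice (22 ± 2 g, n = 8 per group), dosed i.p. at 50 mg/kg from a dimethylsulfoxide solution. Each mouse was hung by the tail above the floor with adhesive tape about 1-2 cm from the tail tip. Immobility, meaning completely motionless and hanging passively, was timed over the last 6 min of a 7 min session. Read-out was mean ± SEM, compared with control by ANOVA followed by Dunnett's test.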

The source made the active and inactive calls. No cut-off for these calls is given here.

On to `O=C1CCc2cc(-n3cnnc3)ccc2N1Cc1c(Cl)cccc1Cl`, for which the Time in data set [1] turned out to be 111 s. Besides, the Activity in data set [2] is 15.7%; in data set [3], “Non-toxic”; in data set [4] it was “Non-toxic”; in data set [7], “Non-toxic”. Further, the result in data set [5] and in [6] was inactive.
Take `CCCCCCCCCCN1C(=O)CCc2cc(-n3cnnc3)ccc21`: the Time in data set [1] turned out to be 101 s. The Activity is listed as 22.6% in data set [2], “Non-toxic” in [3], “Non-toxic” in data set [4] and “Non-toxic” in [7]. Further, the outcome in [5] and in [6] was inactive.
Turning to `CCCCCCCCN1C(=O)CCc2cc(-n3cnnc3)ccc21`, in [1], the Time is listed as 83.3 s. Besides, the Activity in data set [2] was 35.8%; in data set [4], “Non-toxic”; in data set [7], “Non-toxic”. Moreover, the MTC in [8] stood at 300 mg/kg. The minimal effective dose in data set [9] and in data set [10] was 300 mg/kg each time.
For the compound `O=C1NC(=O)C(c2ccccc2)(c2ccccc2)N1` [PHENYTOIN], the MTC in data set [8] and in data set [11] was 100 mg/kg in each case. In addition, the minimal effective dose in data set [9] turned out to be 100 mg/kg; in data set [10], 30 mg/kg.
In the case of `O=C1CCc2cc(-n3cnnc3)ccc2N1Cc1cccc(Cl)c1`, the Time in data set [1] is 53.4 s. For the same compound, the Activity in [2] is reported as 59.1%; in data set [3] it was “Non-toxic”; in [4], “Non-toxic”; in data set [7], “Non-toxic”. Further, in [6], the result was inactive. Also, the minimal effective dose in data set [9] worked out at 300 mg/kg.
On to `CCCN1C(=O)CCc2cc(-n3cnnc3)ccc21`, for which the Time in data set [1] turned out to be 123.6 s. For the same compound, the Activity in [2] is 5.3%; in data set [4], “Non-toxic”; in data set [7], “Non-toxic”. In addition, the result in data set [5] and in data set [6] was inactive. Moreover, the MTC in [8] is 300 mg/kg.
On to `O=C1CCc2cc(-n3cnnc3)ccc2N1Cc1ccc(F)cc1`, for which the Time in [1] was 71.1 s. The Activity in [2] is 45.5%; in [3] it was “Non-toxic”; in data set [4] it was “Non-toxic”; in data set [7] it was “Non-toxic”. Also, the result in [6] was inactive. In addition, the minimal effective dose in [9] was found to be 300 mg/kg.
Take `Cc1ccc(CN2C(=O)CCc3cc(-n4cnnc4)ccc32)cc1`: in data set [1], the Time is 78.8 s. Moreover, the Activity is recorded as 39.6% in data set [2], “Non-toxic” in data set [3], “Non-toxic” in [4] and “Non-toxic” in [7]. Moreover, the outcome in [5] and in [6] was inactive.
Turning to `CCCCCCCN1C(=O)CCc2cc(-n3cnnc3)ccc21`, the Time in data set [1] stood at 77.9 s. Moreover, the figures for the Activity in data set [2] and in data set [7] were 40.3% and “Non-toxic”, respectively. Moreover, the result in data set [5] was inactive. For the same compound, the MTC in data set [8] and in data set [11] was 300 mg/kg each time. Also, the minimal effective dose in data set [10] stood at 300 mg/kg.
`O=C1CCc2cc(-n3cnnc3)ccc2N1Cc1ccc(Cl)cc1Cl`: the Time in data set [1] is 105.8 s. For the same compound, the Activity in data set [2] was 18.9%; in [3], “Non-toxic”; in data set [4], “Non-toxic”; in [7], “Non-toxic”. The minimal effective dose in data set [9] and in data set [10] was 300 mg/kg throughout.
As to `CCCC(CCC)C(=O)[O-].[Na+]` [VALPROATE SODIUM], the Activity result in data set [3] and in data set [4] was “Non-toxic” each time. For the same compound, the outcome in [5] was inactive. Moreover, the minimal effective dose in [10] is 300 mg/kg.
Turning to `O=C1CCc2cc(-n3cnnc3)ccc2N1Cc1ccccc1Cl`, the Time in [1] came to 77.8 s. For the same compound, the Activity in data set [2] was 40.4%; in [3] it was “Non-toxic”; in data set [4] it was “Non-toxic”; in data set [7] it was “Non-toxic”. In addition, the outcome in [6] was inactive. In addition, the minimal effective dose in data set [9] was 300 mg/kg.
As for `O=C1CCc2cc(-n3cnnc3)ccc2N1Cc1cccc(C(F)(F)F)c1`, in data set [1], the Time stood at 93.3 s. The Activity is on record as 37.2% in [2], “Non-toxic” in data set [3], “Non-toxic” in [4] and “Non-toxic” in data set [7]. Moreover, the minimal effective dose in data set [9] and in [10] was 300 mg/kg in each case.
For the compound `O=C1CCc2cc(-n3cnnc3)ccc2N1Cc1ccccc1`, the Time in [1] was determined as 68.1 s. In addition, the Activity in data set [2] was 47.8%; in data set [3], “Non-toxic”; in [4], “Non-toxic”; in data set [7], “Non-toxic”. For the same compound, the outcome in [5] and in [6] was inactive.
As for `CCCCN1C(=O)CCc2cc(-n3cnnc3)ccc21`, in data set [1], the Time is recorded as 70 s. For the same compound, the values for the Activity in data set [2], in data set [4] and in data set [7] were 46.4%, “Non-toxic” and “Non-toxic”, respectively. Besides, the result in [5] and in data set [6] was inactive. For the same compound, in data set [8], the MTC is 300 mg/kg.
For `COc1ccc(CN2C(=O)CCc3cc(-n4cnnc4)ccc32)cc1`, the Time in data set [1] is 121.6 s. Besides, the Activity is on record as 6.8% in [2], “Non-toxic” in [3], “Non-toxic” in [4] and “Non-toxic” in [7]. For the same compound, the outcome in [5] and in data set [6] was inactive.
Regarding `CCCCCN1C(=O)CCc2cc(-n3cnnc3)ccc21`, the Time in data set [1] worked out at 129.8 s. Besides, the Activity in data set [2] is recorded as 0.5%; in data set [7], “Non-toxic”; in data set [12] it was 100%. The outcome in data set [5] was inactive. Moreover, the MTC in data set [8] and in data set [11] was 300 mg/kg in each case. For the same compound, the minimal effective dose in data set [10] came out at 100 mg/kg.
For `O=C1CCc2cc(-n3cnnc3)ccc2N1Cc1ccc(Cl)cc1`, the Time in data set [1] came to 36.1 s. Moreover, the Activity in data set [2] was 72.3%; in data set [3], “Non-toxic”; in data set [4], “Non-toxic”; in [7] it was “Non-toxic”. Further, the outcome in [5] and in [6] was inactive.
Take `CNCCC(Oc1ccc(C(F)(F)F)cc1)c1ccccc1` (stereo unspecified) [FLUOXETINE]: the Time in [1] is 65.9 s. The Activity in data set [2] was 49.5%. Besides, the result in data set [13] was Active.
On to `O=C1CCc2cc(-n3cnnc3)ccc2N1Cc1cccc(F)c1`, for which the Time in data set [1] was 43 s. Moreover, the Activity is listed as 67% in data set [2], “Non-toxic” in [3], “Non-toxic” in data set [4] and “Non-toxic” in data set [7]. The result in data set [5] and in data set [6] was inactive.

These data come from ChEMBL document CHEMBL3124842, “Design, synthesis and evaluation of the antidepressant and anticonvulsant activities of triazole-containing quinolinones” (Eur J Med Chem, 2014).
